Data published in ChEMBL document CHEMBL1134284, “The biological effects of structural variation at the meta position of the aromatic rings and at the end of the alkenyl chain in the alkenyldiarylmethane series of non-nucleoside reverse transcriptase inhibitors” (J Med Chem, 2001).

Legend:
[1] = (§1) Antiviral activity against Ba-L monocyte tropic isolate strain in monocyte; format: functional; conditions: Homo sapiens
How it was run: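 Monocytes isolated from hepatitis- and HIV-seronegative donors by Ficoll-Hypaque gradient, cultured 6 days into macrophages, then infected with Ba-L. Medium RPMI 1640 with 10% FBS, 2 mM glutamine, penicillin/streptomycin. Replication read as p24 antigen by ELISA 6 days postinfection. […] Run in triplicate, with AZT as positive control.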

[2] = as §1; format: ADME; conditions: human, monocytes; read-out: TC50 (the source's name)
How it was run: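 Monocytes isolated from hepatitis- and HIV-seronegative donors by Ficoll-Hypaque gradient, cultured 6 days, then infected. Medium RPMI 1640 with 10% FBS, 2 mM glutamine, penicillin/streptomycin. Virus replication measured by p24 antigen ELISA 6 days postinfection. […] Run in triplicate, SD within triplicate under 10%; AZT positive control.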

CCRF-CEM [3] = assay: Antiviral activity against site directed 4X AZT resistant isolate HIV-1 L100I in CEM cells; format: functional, cell-based, Homo sapiens
How it was run: (§2)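 CEM-SS cells infected with low-cytopathicity site-directed RT-mutant NL4-3 clones (A98G, L74V, 4XAZT = D67N/K70R/T215Y/K219Q, 4XAZT/L100I). Replication was quantified by p24 ELISA rather than cytoprotection. […] Triplicate, variation of mean about 10%.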

CCRF-CEM [4] = assay: Antiviral activity against site directed 4X AZT resistant isolate HIV-1 in CEM cells; format: functional, cell-based, Homo sapiens
CCRF-CEM [5] = assay: Antiviral activity against site directed resistant isolate HIV-1 K101E in CEM cells; format: functional, cell-based, Homo sapiens
CCRF-CEM [6] = assay: Antiviral activity against site directed resistant isolate HIV-1 K103N in CEM cells; format: functional, cell-based, Homo sapiens
How it was run: (§3)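 CEM-SS cells in RPMI 1640 with 10% heat-inactivated FBS were infected with NL4-3 molecular clones carrying site-directed RT mutations. Cytoprotection from virus-induced syncytial killing was read by MTS/phenazine ethosulfate reduction (A490) 6 days after infection. […] Triplicate, variation of mean about 10%.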

CCRF-CEM [7] = assay: Antiviral activity against site directed resistant isolate HIV-1 L100I in CEM cells; format: functional, cell-based, Homo sapiens; how it was run: as §3
CCRF-CEM [8] = assay: Antiviral activity against site directed resistant isolate HIV-1 L74V in CEM cells; format: functional, cell-based, Homo sapiens; how it was run: as §2
CCRF-CEM [9] = assay: Antiviral activity against site directed resistant isolate HIV-1 V106A in CEM cells; format: functional, cell-based, Homo sapiens; how it was run: as §3
CCRF-CEM [10] = assay: Antiviral activity against site directed resistant isolate HIV-1 Y181C in CEM cells; format: functional, cell-based, Homo sapiens; how it was run: as §3
CCRF-CEM [11] = assay: Antiviral activity against site directed resistant isolate HIV-1 Y188C in CEM cells; format: functional, cell-based, Homo sapiens; how it was run: as §3
CCRF-CEM [12] = assay: Antiviral activity against site directed resistant isolates in HIV-1 A98G CEM cells; format: functional, cell-based, Homo sapiens; how it was run: as §2
CCRF-CEM [13] = assay: Antiviral activity against site directed wild-type enzyme isolate HIV-1 NL4-3WT in CEM cells; format: functional, cell-based; conditions: Homo sapiens
How it was run: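 Wild-type NL4-3 in CEM-SS cells, measured both by MTS cytoprotection 6 days after infection and by p24 ELISA. The IC50 is the mean of the two methods' values.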

[14] = (§4) Antiviral activity against subtype isolate O strain in PBLs (peripheral blood lymphocytes); format: cell-based; conditions: human, read-out: TC50 (the source's name)
How it was run: (§5)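 PBMC from hepatitis- and HIV-seronegative donors isolated by Ficoll-Hypaque gradient and stimulated 3 days with phytohemagglutinin/IL-2 before infection. Medium RPMI 1640 with 10% FBS, 2 mM glutamine, penicillin/streptomycin. Replication read as supernatant reverse transcriptase activity. […] Run in triplicate, SD within triplicate under 10%; AZT positive control.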

[15] = (§6) Antiviral activity against multi drug resistant MDR 769 strain in PBLs (peripheral blood lymphocytes); format: ADME, cell-based; conditions: human, read-out: TC50 (the source's name); how it was run: as §5
[16] = (§7) Antiviral activity against subtype isolate A strain in PBLs (peripheral blood lymphocytes); format: ADME, cell-based; conditions: human, read-out: TC50 (the source's name); how it was run: as §5
[17] = (§8) Antiviral activity against subtype isolate B strain in PBLs (peripheral blood lymphocytes); format: ADME, cell-based; conditions: human, read-out: TC50 (the source's name); how it was run: as §5
[18] = (§9) Antiviral activity against subtype isolate C strain in PBLs (peripheral blood lymphocytes); format: ADME, cell-based; conditions: human, read-out: TC50 (the source's name); how it was run: as §5
[19] = (§10) Antiviral activity against subtype isolate E strain in PBLs (peripheral blood lymphocytes); format: ADME, cell-based; conditions: human, read-out: TC50 (the source's name); how it was run: as §5
[20] = (§11) Antiviral activity against subtype isolate F strain in PBLs (peripheral blood lymphocytes); format: cell-based; conditions: human, read-out: TC50 (the source's name); how it was run: as §5
[21] = (§12) Antiviral activity against subtype isolate G strain in PBLs (peripheral blood lymphocytes); format: cell-based; conditions: human, read-out: TC50 (the source's name); how it was run: as §5
[22] = (§13) Antiviral activity against ROJO virus strain in PBLs (peripheral blood lymphocytes); format: functional, cell-based; conditions: Homo sapiens
How it was run: (§14)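 PBMCs isolated from hepatitis- and HIV-seronegative donors by Ficoll-Hypaque gradient and stimulated 3 days with phytohemagglutinin/IL-2. Infected with pediatric low-passage clinical isolates or NIAID subtype isolates, in RPMI 1640 with 10% FBS, 2 mM glutamine, penicillin/streptomycin. Replication read as supernatant reverse transcriptase activity. […] Run in triplicate, with AZT as positive control.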

[23] = (§15) Antiviral activity against SLKA virus strain in PBLs (peripheral blood lymphocytes); format: functional, cell-based; conditions: Homo sapiens; how it was run: as §14
[24] = (§16) Antiviral activity against TEKI virus strain in PBLs (peripheral blood lymphocytes); format: functional, cell-based; conditions: Homo sapiens; how it was run: as §14
[25] = (§17) Antiviral activity against WEJO virus strain in PBLs (peripheral blood lymphocytes); format: functional, cell-based; conditions: Homo sapiens; how it was run: as §14
[26] = as §6; format: functional, cell-based; conditions: Homo sapiens; how it was run: as §5
[27] = as §7; format: functional, cell-based; conditions: Homo sapiens; how it was run: as §14
[28] = as §8; format: functional, cell-based; conditions: Homo sapiens; how it was run: as §14
[29] = (§18) Antiviral activity against subtype isolate D strain in PBLs (peripheral blood lymphocytes); format: functional, cell-based; conditions: Homo sapiens; how it was run: as §14
[30] = as §10; format: functional, cell-based; conditions: Homo sapiens; how it was run: as §14
[31] = as §11; format: functional, cell-based; conditions: Homo sapiens; how it was run: as §14
[32] = as §12; format: functional, cell-based; conditions: Homo sapiens; how it was run: as §14
[33] = as §4; format: functional, cell-based; conditions: Homo sapiens; how it was run: as §14
[34] = as §13; format: ADME, cell-based; conditions: human, read-out: TC50 (the source's name); how it was run: as §5
[35] = as §15; format: ADME, cell-based; conditions: human, read-out: TC50 (the source's name); how it was run: as §5
[36] = as §16; format: ADME, cell-based; conditions: human, read-out: TC50 (the source's name); how it was run: as §5
CCRF-CEM [37] = assay: Antiviral activity against site directed resistant isolate HIV-1 V179D in CEM cells; format: functional, cell-based, Homo sapiens; how it was run: as §3
[38] = as §18; format: ADME, cell-based; conditions: human, read-out: TC50 (the source's name); how it was run: as §5
[39] = as §17; format: ADME, cell-based; conditions: human, read-out: TC50 (the source's name); how it was run: as §5
cells = conditions: Homo sapiens
[40] = system: Human immunodeficiency virus type 1 (RF/HAT ISOLATE); assay: Inhibitory concentration for cytopathicity of HIV-1RF in CEM-SS cells; format: functional, organism-based; conditions: Human immunodeficiency virus 1, RF
How it was run: (§19)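 CEM-SS cells kept in RPMI 1640 with 10% heat-inactivated FBS, 2 mM glutamine, penicillin/streptomycin. Microtiter assay with cytopathic HIV-1 RF, or mock infection for toxicity. Viability read by MTS/phenazine ethosulfate reduction (absorbance 490 nm) 6 days after infection. […] Triplicate.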

[41] = Ratio of CC50/EC50 was determined; format: cell-based; conditions: human, CEM-SS cells; read-out: TI
How it was run: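 HIV-1 RF–infected CEM-SS cells (RPMI 1640, 10% heat-inactivated FBS, 2 mM glutamine, penicillin/streptomycin), plus mock-infected CEM-SS in parallel. Cell killing and viability were read by MTS/phenazine ethosulfate reduction at 490 nm 6 days after infection. […] Index = CC50 ÷ EC50. Triplicate tests.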

CEM-SS = assay: Concentration required for cytotoxicity against mock infected CEM-SS cells; format: functional; conditions: Homo sapiens; how it was run: as §19
[42] = as §8; format: functional, cell-based, Homo sapiens; conditions: Homo sapiens; how it was run: as §14
[43] = as §9; format: functional, cell-based; conditions: Homo sapiens; how it was run: as §14
[44] = as §10; format: functional, cell-based; conditions: Homo sapiens; remark: listed apart in the source
[45] = as §11; format: functional, cell-based, Homo sapiens; how it was run: as §14
[46] = as §4; format: functional, cell-based, Homo sapiens; conditions: Homo sapiens; how it was run: as §14

| Structure (SMILES) | IC50 [1] | IC50 (CCRF-CEM [3]) | IC50 (CCRF-CEM [5]) | IC50 (CCRF-CEM [6]) | IC50 (CCRF-CEM [7]) | IC50 (CCRF-CEM [8]) | IC50 (CCRF-CEM [9]) | IC50 (CCRF-CEM [10]) | IC50 (CCRF-CEM [11]) | IC50 (CCRF-CEM [12]) | IC50 (CCRF-CEM [13]) | IC50 [22] | IC50 [23] | IC50 [24] | IC50 [25] | IC50 [26] | IC50 [27] | IC50 [29] | IC50 [32] | IC50 (CCRF-CEM [37]) | further results |
| --- | --- | --- | --- | --- | --- | --- | --- | --- | --- | --- | --- | --- | --- | --- | --- | --- | --- | --- | --- | --- | --- |
| Cc1cn([C@H]2C[C@H](N=[N+]=[N-])[C@@H](CO)O2)c(=O)[nH]c1=O [ZIDOVUDINE] | 2 nM | 870 nM | 46 nM | 7 nM | 6 nM | 40 nM | 14 nM | 80 nM | 87 nM | 8 nM | 17 nM | 1 nM | 1 nM | 2 nM | 1 nM | 25 nM | 1 nM | 7 nM | 2 nM | 20 nM | CC50 [2]: > 200000 nM; IC50 (CCRF-CEM [4]; ccrf-cem): 82 nM; CC50 [14]: > 170000 nM; CC50 [15]: > 172000 nM; CC50 [16]: > 180000 nM; CC50 [17]: > 200000 nM; CC50 [18]: > 200000 nM; CC50 [19]: > 170000 nM; CC50 [20]: > 200000 nM; CC50 [21]: > 170000 nM; IC50 [28]: 9 nM; IC50 [30]: 2 nM; IC50 [31]: 2 nM; IC50 [33]: 1 nM; CC50 [34]: > 190000 nM; CC50 [35]: > 190000 nM; CC50 [36]: > 190000 nM; CC50 [38]: > 200000 nM; CC50 [39]: > 190000 nM; IC50 (cells): 4 nM |
| COC(=O)CCCC=C(c1cc(Br)c(OC)c(C(=O)OC)c1)c1cc(Br)c(OC)c(C(=O)OC)c1 | 3600 nM | 320 nM | 594 nM | 350 nM | 84 nM | 284 nM | 9840 nM | 8300 nM | 2000 nM | 460 nM | 400 nM | 540 nM | 1000 nM | 900 nM | 400 nM | 48800 nM | 200 nM | 180 nM | 300 nM | 1300 nM | IC50 (CCRF-CEM [4]; Homo sapiens, CCRF-CEM): 32 nM; EC50 [40]: 1.3 nM; selectivity ratio [41]: 10000; CC50 (CEM-SS): 13000 nM; IC50 [42]: 5400 nM; IC50 [43]: 310 nM; IC50 [44]: 200 nM; IC50 [45]: 1900 nM; IC50 [46]: 16000 nM |
| Cc1ccnc2c1NC(=O)c1cccnc1N2C1CC1 [NEVIRAPINE] | – | 207 nM | 5 nM | 1440 nM | 180 nM | 61 nM | 1880 nM | 8270 nM | 8300 nM | 222 nM | 29 nM | – | – | – | – | – | – | – | – | 70 nM | IC50 (CCRF-CEM [4]; Homo sapiens, CCRF-CEM): 8 nM |
